Measured values published in ChEMBL document CHEMBL1629436, “Synthesis and biological evaluation of new camptothecin derivatives obtained by modification of position 20” (Bioorg Med Chem, 2010).
pIC50: −log10 of the molar value. Active and inactive are the calls of the source. No cut-off for these calls is given here.

Experiments:
[1] = tested on: A-431; experiment: Cytotoxicity against human A431 cells after 72 hrs by trypan blue assay; type: functional, cell-based; settings: A-431, 72 h
How it was run: (§1)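 A-431, HeLa and HL-60 cells at 4×10^4 per well, incubated 24 h. HeLa and A-431 then received fresh medium. Graded compound concentrations were added for a further 72 h at 37 °C, 5% CO2. Viability was counted by Trypan blue exclusion. IC50 is the concentration giving 50% reduction in cell number versus control: ≥3 independent experiments, triplicate samples, mean ± SD.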

[2] = tested on: HeLa; experiment: Cytotoxicity against human HeLa cells after 72 hrs by trypan blue assay; type: functional, cell-based; how it was run: as §1
[3] = tested on: HL-60; experiment: Cytotoxicity against human HL60 cells after 72 hrs by trypan blue assay; type: functional, cell-based; settings: HL-60, 72 h; how it was run: as §1
[4] = tested on: A2C12; experiment: Cytotoxicity against mouse A2C12 cells after 24 to 96 hrs by MTS assay; type: functional, cell-based
How it was run: (§2)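 Mouse transgenic lines plated at 10^3 cells/well and left 24 h to attach. Drugs diluted in medium were added for 24 or 96 h. CellTiter 96 AQueous One (MTS) reagent was then added for 1 h at 37 °C, with absorbance read at 490 nm. Each condition was run in quintuplicate, and cytotoxicity was expressed as percent of controls.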

[5] = tested on: yB8; experiment: Cytotoxicity against mouse yB8 cells after 24 to 96 hrs by MTS assay; type: functional, cell-based; how it was run: as §2
[6] = tested on: yD12; experiment: Cytotoxicity against mouse yD12 cells after 24 to 96 hrs by MTS assay; type: functional, cell-based; how it was run: as §2
[7] = species on record: Mus musculus; experiment: Cytotoxicity against mouse betaD10 cells after 24 to 96 hrs by MTS assay; type: functional, cell-based; how it was run: as §2
[8] = tested on: yA7; experiment: Cytotoxicity against mouse yA7 cells after 24 to 96 hrs by MTS assay; type: functional, cell-based; how it was run: as §2
[9] = tested on: yA3; experiment: Cytotoxicity against mouse yA3 cells after 24 to 96 hrs by MTS assay; type: functional, cell-based; how it was run: as §2
[10] = tested on: B3; experiment: Cytotoxicity against mouse B3 cells after 24 to 96 hrs by MTS assay; type: functional, cell-based; how it was run: as §2
[11] = species on record: Mus musculus; experiment: Cytotoxicity against mouse betaD5 cells after 24 to 96 hrs by MTS assay; type: functional, cell-based; how it was run: as §2
[12] = tested on: A2B1; experiment: Cytotoxicity against mouse A2B1 cells after 24 to 96 hrs by MTS assay; type: functional, cell-based; how it was run: as §2
[13] = tested on: Craf/Cmyc; experiment: Cytotoxicity against mouse Craf/Cmyc cells after 24 to 96 hrs by MTS assay; type: functional, cell-based; how it was run: as §2
[14] = tested on: Nucleic Acid; experiment: Binding affinity to salmon testes DNA by linear flow dichroism analysis; type: nucleic-acid assay; settings: Salmonidae
How it was run: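 Salmon testes DNA (1.9 × 10^-3 M) in ETN buffer (10 mM Tris, 10 mM NaCl, 1 mM EDTA, pH 7). Linear dichroism spectra were recorded at 25 °C over a range of [drug]/[DNA] ratios on a spectropolarimeter converted for LD.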

[15] = species on record: Bos taurus; experiment: Inhibition of calf thymus topoisomerase 1-mediated relaxation of supercoiled pBR322 at 100 uM after 60 mins using ethidium bromide staining by agarose gel electrophoresis
How it was run: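 Supercoiled pBR322 (0.25 µg) with 2 U calf thymus topoisomerase I and test compound, 60 min at 37 °C in 20 µl reaction buffer. Stopped with SDS/bromophenol blue/glycerol plus 50 µg/mL proteinase K, 30 min at 37 °C. Run on 1% agarose at room temperature, stained with ethidium bromide 1 µg/mL in TAE, imaged under UV.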

[16] = molecular target: DNA topoisomerase 2-alpha (Homo sapiens) (UniProt P11388); experiment: Inhibition of human recombinant topoisomerase 2alpha-mediated relaxation of supercoiled pBR322 after 60 mins using ethidium bromide staining by agarose gel electrophoresis
How it was run: (§3)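 Supercoiled pBR322 (0.25 µg) with 1 U human recombinant topoisomerase IIα and test compound, 60 min at 37 °C in 20 µl reaction buffer. Stopped with SDS/bromophenol blue/glycerol plus 50 µg/mL proteinase K, 30 min at 37 °C. Separated on 1% agarose at room temperature, ethidium bromide stained (1 µg/mL, TAE), UV-visualized.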

[17] = molecular target: DNA topoisomerase 2-alpha (Homo sapiens) (UniProt P11388); experiment: Inhibition of human recombinant topoisomerase 2alpha-mediated relaxation of supercoiled pBR322 at 50 uM after 60 mins using ethidium bromide staining by agarose gel electrophoresis; how it was run: as §3
[18] = molecular target: DNA topoisomerase 2-alpha (Homo sapiens) (UniProt P11388); experiment: Inhibition of human recombinant topoisomerase 2alpha-mediated relaxation of supercoiled pBR322 at up to 100 uM after 60 mins using ethidium bromide staining by agarose gel electrophoresis; how it was run: as §3
[19] = tested on: HUVEC; experiment: Antiangiogenic activity in HUVEC cocultured with human PaSMC assessed as inhibition of capillary-like network formation up to 200 nM after 72 hrs; type: functional, cell-based
How it was run: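 Primary HUVEC (passage 5, retrovirally labelled with RFP) and pulmonary artery vSMC (passage 5) co-seeded at 5×10^4 PaSMC plus 10×10^3 HUVEC per well in EGM-2, briefly spun at 200 g, attached 3 h. Compounds were then added at final 2–200 nM, two replicates per concentration. Networks formed over 72 h at 37 °C, 5% CO2, followed by automated imaging and image analysis of tube formation.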

[20] = tested on: A2B1; experiment: Induction apoptosis in mouse A2B1 cells assessed as relative caspase activity at 10 uM/L after 2 hrs by rhodamine 110 fluorescence assay; type: functional, cell-based
How it was run: (§4)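 Cells were pretreated with compound (10 µmol/L) for 2 h. The cell-permeable caspase substrate (Asp)2-rhodamine 110 (10 µmol/L) was then added for 2 h more. Caspase cleavage releases fluorescent rhodamine 110, and the read-out was mean fluorescence.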

[21] = tested on: A2C12; experiment: Induction apoptosis in mouse A2C12 cells assessed as relative caspase activity at 10 uM/L after 2 hrs by rhodamine 110 fluorescence assay; type: functional, cell-based; how it was run: as §4
[22] = tested on: B3; experiment: Induction apoptosis in mouse B3 cells assessed as relative caspase activity at 10 uM/L after 2 hrs by rhodamine 110 fluorescence assay; type: functional, cell-based; how it was run: as §4
[23] = species on record: Mus musculus; experiment: Induction apoptosis in mouse betaD5 cells assessed as relative caspase activity at 10 uM/L after 2 hrs by rhodamine 110 fluorescence assay; type: functional, cell-based; how it was run: as §4
[24] = species on record: Mus musculus; experiment: Induction apoptosis in mouse betaD10 cells assessed as relative caspase activity at 10 uM/L after 2 hrs by rhodamine 110 fluorescence assay; type: functional, cell-based; how it was run: as §4
[25] = tested on: Craf/Cmyc; experiment: Induction apoptosis in mouse Craf/Cmyc cells assessed as relative caspase activity at 10 uM/L after 2 hrs by rhodamine 110 fluorescence assay; type: functional; how it was run: as §4
[26] = tested on: yA3; experiment: Induction apoptosis in mouse yA3 cells assessed as relative caspase activity at 10 uM/L after 2 hrs by rhodamine 110 fluorescence assay; type: functional, cell-based; how it was run: as §4
[27] = tested on: yA7; experiment: Induction apoptosis in mouse yA7 cells assessed as relative caspase activity at 10 uM/L after 2 hrs by rhodamine 110 fluorescence assay; type: functional, cell-based; how it was run: as §4
[28] = tested on: yB8; experiment: Induction apoptosis in mouse yB8 cells assessed as relative caspase activity at 10 uM/L after 2 hrs by rhodamine 110 fluorescence assay; type: functional, cell-based; how it was run: as §4
[29] = tested on: yD1; experiment: Induction apoptosis in mouse yD1 cells assessed as relative caspase activity at 10 uM/L after 2 hrs by rhodamine 110 fluorescence assay; type: functional, cell-based; how it was run: as §4
[30] = tested on: yD12; experiment: Induction apoptosis in mouse yD12 cells assessed as relative caspase activity at 10 uM/L after 2 hrs by rhodamine 110 fluorescence assay; type: functional, cell-based; how it was run: as §4
[31] = tested on: A2B1; experiment: Induction apoptosis in mouse A2B1 cells assessed as ROS production at 10 uM/L using DCFH-DA by flow cytometry relative to control; type: functional, cell-based
How it was run: (§5)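 Transgenic mouse cells exposed to compound at 10 µmol/L. ROS generation was measured by flow cytometry using the probe DCFH-DA.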

[32] = tested on: A2C12; experiment: Induction apoptosis in mouse A2C12 cells assessed as ROS production at 10 uM/L using DCFH-DA by flow cytometry relative to control; type: functional, cell-based; how it was run: as §5
[33] = tested on: B3; experiment: Induction apoptosis in mouse B3 cells assessed as ROS production at 10 uM/L using DCFH-DA by flow cytometry relative to control; type: functional, cell-based; how it was run: as §5
[34] = species on record: Mus musculus; experiment: Induction apoptosis in mouse betaD5 cells assessed as ROS production at 10 uM/L using DCFH-DA by flow cytometry relative to control; type: functional, cell-based; how it was run: as §5
[35] = species on record: Mus musculus; experiment: Induction apoptosis in mouse betaD10 cells assessed as ROS production at 10 uM/L using DCFH-DA by flow cytometry relative to control; type: functional, cell-based; how it was run: as §5
[36] = tested on: Craf/Cmyc; experiment: Induction apoptosis in mouse Craf/Cmyc cells assessed as ROS production at 10 uM/L using DCFH-DA by flow cytometry relative to control; type: functional, cell-based; how it was run: as §5
[37] = tested on: yA3; experiment: Induction apoptosis in mouse yA3 cells assessed as ROS production at 10 uM/L using DCFH-DA by flow cytometry relative to control; type: functional, cell-based; how it was run: as §5
[38] = tested on: yA7; experiment: Induction apoptosis in mouse yA7 cells assessed as ROS production at 10 uM/L using DCFH-DA by flow cytometry relative to control; type: functional, cell-based; how it was run: as §5
[39] = tested on: yB8; experiment: Induction apoptosis in mouse yB8 cells assessed as ROS production at 10 uM/L using DCFH-DA by flow cytometry relative to control; type: functional, cell-based; how it was run: as §5
[40] = tested on: yD1; experiment: Induction apoptosis in mouse yD1 cells assessed as ROS production at 10 uM/L using DCFH-DA by flow cytometry relative to control; type: functional, cell-based; how it was run: as §5
[41] = tested on: yD12; experiment: Induction apoptosis in mouse yD12 cells assessed as ROS production at 10 uM/L using DCFH-DA by flow cytometry relative to control; type: functional, cell-based; how it was run: as §5

DNA topoisomerase 2-alpha (Homo sapiens), sequence (P11388 whole entry): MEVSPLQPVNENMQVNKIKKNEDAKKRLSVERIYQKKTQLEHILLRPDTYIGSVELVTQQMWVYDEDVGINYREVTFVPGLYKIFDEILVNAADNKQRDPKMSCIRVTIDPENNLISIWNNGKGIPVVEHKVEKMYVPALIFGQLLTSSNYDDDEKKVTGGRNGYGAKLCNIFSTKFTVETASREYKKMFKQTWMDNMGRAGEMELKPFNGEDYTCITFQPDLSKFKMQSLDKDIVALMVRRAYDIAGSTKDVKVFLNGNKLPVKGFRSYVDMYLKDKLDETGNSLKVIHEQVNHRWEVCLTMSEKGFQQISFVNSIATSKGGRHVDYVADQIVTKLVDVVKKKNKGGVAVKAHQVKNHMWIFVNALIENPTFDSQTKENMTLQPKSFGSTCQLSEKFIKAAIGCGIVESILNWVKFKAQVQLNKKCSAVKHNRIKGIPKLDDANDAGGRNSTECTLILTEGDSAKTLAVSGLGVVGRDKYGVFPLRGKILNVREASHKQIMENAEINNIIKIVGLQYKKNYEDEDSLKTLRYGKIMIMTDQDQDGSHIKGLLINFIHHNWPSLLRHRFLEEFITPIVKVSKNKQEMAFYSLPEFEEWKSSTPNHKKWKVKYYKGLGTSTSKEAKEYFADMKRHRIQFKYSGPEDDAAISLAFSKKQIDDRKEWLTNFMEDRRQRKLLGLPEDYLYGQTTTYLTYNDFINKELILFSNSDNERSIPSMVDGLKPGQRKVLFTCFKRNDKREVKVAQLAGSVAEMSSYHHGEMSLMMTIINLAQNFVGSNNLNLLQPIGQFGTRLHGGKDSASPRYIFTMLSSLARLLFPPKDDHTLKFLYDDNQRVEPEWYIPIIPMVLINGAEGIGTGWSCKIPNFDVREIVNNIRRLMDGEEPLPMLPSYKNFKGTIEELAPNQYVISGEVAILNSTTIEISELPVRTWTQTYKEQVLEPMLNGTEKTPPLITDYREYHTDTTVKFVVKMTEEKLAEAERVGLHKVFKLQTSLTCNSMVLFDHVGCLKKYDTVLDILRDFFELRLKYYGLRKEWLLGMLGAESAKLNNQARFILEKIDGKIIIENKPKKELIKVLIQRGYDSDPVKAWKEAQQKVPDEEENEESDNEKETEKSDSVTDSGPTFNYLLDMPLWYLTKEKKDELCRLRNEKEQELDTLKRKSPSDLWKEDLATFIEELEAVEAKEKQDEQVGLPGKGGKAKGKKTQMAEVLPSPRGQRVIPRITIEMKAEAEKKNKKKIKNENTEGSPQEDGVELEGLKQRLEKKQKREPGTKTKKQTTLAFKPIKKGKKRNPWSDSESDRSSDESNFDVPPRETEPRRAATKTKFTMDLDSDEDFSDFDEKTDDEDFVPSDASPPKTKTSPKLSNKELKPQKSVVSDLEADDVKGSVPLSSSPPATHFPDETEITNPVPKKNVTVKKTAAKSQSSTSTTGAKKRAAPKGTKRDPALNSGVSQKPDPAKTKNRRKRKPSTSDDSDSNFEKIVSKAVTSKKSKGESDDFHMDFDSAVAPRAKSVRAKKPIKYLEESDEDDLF

Structure (SMILES): CC[C@@]1(OC(=O)NCCNC(=O)CCSSCCC(=O)NCCNC(=O)O[C@]2(CC)C(=O)OCc3c2cc2n(c3=O)Cc3cc4ccccc4nc3-2)C(=O)OCc2c1cc1n(c2=O)Cc2cc3ccccc3nc2-1
- pIC50 [1]: 6.82
- pIC50 [2]: 6.15
- pIC50 [3]: 6.04
- Activity [4]: Active
- Activity [5]: Active
- Activity [6]: Active
- Activity [7]: Active
- Activity [8]: Active
- Activity [9]: Active
- Activity [10]: Active
- Activity [11]: Active
- Activity [12]: Active
- Activity [13]: Active
- Activity [14]: inactive
- Activity [15]: inactive
- Activity [16]: Dose-dependent effect
- inhibition [17]: Active

Structure (SMILES): CC[C@@]1(OC(=O)NCCN2C(=O)CCCSSCCCC2=O)C(=O)OCc2c1cc1n(c2=O)Cc2cc3ccccc3nc2-1
- pIC50 [1]: 5.92
- pIC50 [2]: 6.24
- pIC50 [3]: 5.81
- Activity [4]: Active
- Activity [5]: Active
- Activity [6]: Active
- Activity [7]: Active
- Activity [8]: Active
- Activity [9]: Active
- Activity [10]: Active
- Activity [11]: Active
- Activity [12]: Active
- Activity [13]: Active
- Activity [14]: inactive
- Activity [15]: inactive
- Activity [18]: inactive
- Activity [19]: inactive

Structure (SMILES): CC[C@@]1(OC(=O)NCCN2C(=O)CCCCCCCCC2=O)C(=O)OCc2c1cc1n(c2=O)Cc2cc3ccccc3nc2-1
- pIC50 [1]: 5.73
- pIC50 [2]: 5.08
- pIC50 [3]: 4.91
- Activity [4]: Active
- Activity [5]: Active
- Activity [6]: Active
- Activity [7]: Active
- Activity [8]: Active
- Activity [9]: Active
- Activity [10]: Active
- Activity [11]: Active
- Activity [12]: Active
- Activity [13]: Active
- Activity [14]: inactive
- Activity [15]: inactive
- Activity [18]: inactive
- Activity [20]: inactive
- Activity [21]: inactive
- Activity [22]: inactive
- Activity [23]: inactive
- Activity [24]: inactive
- Activity [25]: inactive
- Activity [26]: inactive
- Activity [27]: inactive
- Activity [28]: inactive
- Activity [29]: inactive
- Activity [30]: inactive
- Activity [31]: inactive
- Activity [32]: inactive
- Activity [33]: inactive
- Activity [34]: inactive
- Activity [35]: inactive
- Activity [36]: inactive
- Activity [37]: inactive
- Activity [38]: inactive
- Activity [39]: inactive
- Activity [40]: inactive
- Activity [41]: inactive

Structure (SMILES): CC[C@@]1(OC(=O)NCCN2C(=O)CSSCC2=O)C(=O)OCc2c1cc1n(c2=O)Cc2cc3ccccc3nc2-1
- Activity [14]: inactive
- Activity [18]: inactive

Structure (SMILES): CC[C@@]1(OC(=O)NCCNC(=O)CSSCC(=O)NCCNC(=O)O[C@]2(CC)C(=O)OCc3c2cc2n(c3=O)Cc3cc4ccccc4nc3-2)C(=O)OCc2c1cc1n(c2=O)Cc2cc3ccccc3nc2-1
- Activity [14]: inactive
- Activity [18]: inactive
